Data from ChEMBL document CHEMBL1138555, “N-acylated and N,N'-diacylated imidazolidine-2-thione derivatives and N,N'-diacylated tetrahydropyrimidine-2(1H)-thione analogues: synthesis and antiproliferative activity” (Eur J Med Chem, 2009).

Key:
A549 = assay: Growth inhibition of human A549 cells after 48 hrs by sulforhodamine B assay; type: functional; conditions: A549, 48 h
Method in brief: (§1)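 NCI screen panel. Five 10-fold concentrations from 10^-4 to 10^-8 M. Exposure for the last 48 h of a 72 h incubation. Growth estimated by sulforhodamine B protein assay. GI50 is the concentration giving 50% growth inhibition. Where that level was not reached or was exceeded, the value is given as above or below the highest or lowest concentration tested.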

HOP-62 = assay: Growth inhibition of human HOP62 cells after 48 hrs by sulforhodamine B assay; type: functional; conditions: HOP-62, 48 h; method in brief: as §1
SNB-19 = assay: Growth inhibition of human SNB19 cells after 48 hrs by sulforhodamine B assay; type: functional; conditions: SNB-19, 48 h
Method in brief: (§2)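 NCI in vitro panel screen. Compounds tested at five 10-fold dilutions, 10^-4 to 10^-8 M. Cells in 96-well plates were exposed for the last 48 h of a 72 h incubation. Viability/growth was read by sulforhodamine B protein assay. GI50 is the concentration giving 50% growth inhibition. Values beyond the tested range are reported as greater or less than the maximum or minimum concentration.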

HT-29 = assay: Growth inhibition of human HT-29 cells after 48 hrs by sulforhodamine B assay; type: functional; conditions: HT-29, 48 h; method in brief: as §1
786-0 = assay: Growth inhibition of human 786-0 cells after 48 hrs by sulforhodamine B assay; type: functional; conditions: 786-0, 48 h; method in brief: as §1
SN12C = assay: Growth inhibition of human SN12C cells after 48 hrs by sulforhodamine B assay; type: functional; method in brief: as §2
SK-OV-3 = assay: Growth inhibition of human SKOV3 cells after 48 hrs by sulforhodamine B assay; type: functional; conditions: SK-OV-3, 48 h; method in brief: as §1
HOP-92 = assay: Growth inhibition of human HOP92 cells after 48 hrs by sulforhodamine B assay; type: functional; conditions: HOP-92, 48 h; method in brief: as §1
CCRF-CEM = assay: Growth inhibition of human CCRF-CEM cells after 48 hrs by sulforhodamine B assay; type: functional; method in brief: as §1
HL-60(TB) = assay: Growth inhibition of human HL-60(TB) cells after 48 hrs by sulforhodamine B assay; type: functional; conditions: HL-60, 48 h
Method in brief: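 NCI 60-cell-line screen protocol: cells exposed to compound at five 10-fold dilutions from 10^-4 to 10^-8 M for the last 48 h of a 72 h incubation. Sulforhodamine B protein assay estimated viability/growth. GI50 (50% growth inhibition) derived; where not reached or exceeded, reported as greater or less than the highest or lowest concentration tested.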

NCI-H322M = assay: Growth inhibition of human NCI-H322M cells after 48 hrs by sulforhodamine B assay; type: functional; method in brief: as §1
[1] = Growth inhibition of human […] cells after 48 hrs by sulforhodamine B assay; type: functional; method in brief: as §1
NCI-H460 = assay: Growth inhibition of human NCI-H460 cells after 48 hrs by sulforhodamine B assay; type: functional; conditions: NCI-H460, 48 h; method in brief: as §1
DU-145 = assay: Growth inhibition of human DU145 cells after 48 hrs by sulforhodamine B assay; type: functional; conditions: DU-145, 48 h; method in brief: as §1
MDA-MB-231 = assay: Growth inhibition of human MDA-MB-231 cells after 48 hrs by sulforhodamine B assay; type: functional; conditions: MDA-MB-231, 48 h; method in brief: as §1
U-251 = assay: Growth inhibition of human U251 cells after 48 hrs by sulforhodamine B assay; type: functional; conditions: U-251, 48 h; method in brief: as §2
LOX IMVI = assay: Growth inhibition of human LOXIMVI cells after 48 hrs by sulforhodamine B assay; type: functional; method in brief: as §1
M14 = assay: Growth inhibition of human M14 cells after 48 hrs by sulforhodamine B assay; type: functional; conditions: M14, 48 h; method in brief: as §1
SK-MEL-28 = assay: Growth inhibition of human SK-MEL-28 cells after 48 hrs by sulforhodamine B assay; type: functional; conditions: SK-MEL-28, 48 h; method in brief: as §1
SF-268 = assay: Growth inhibition of human SF268 cells after 48 hrs by sulforhodamine B assay; type: functional; conditions: SF-268, 48 h; method in brief: as §1
T47D = assay: Growth inhibition of human T47D cells after 48 hrs by sulforhodamine B assay; type: functional; method in brief: as §2
SK-MEL-5 = assay: Growth inhibition of human SK-MEL-5 cells after 48 hrs by sulforhodamine B assay; type: functional; conditions: SK-MEL-5, 48 h; method in brief: as §1
HCT-15 = assay: Growth inhibition of human HCT15 cells after 48 hrs by sulforhodamine B assay; type: functional; conditions: HCT-15, 48 h; method in brief: as §1
COLO 205 = assay: Growth inhibition of human COLO205 cells after 48 hrs by sulforhodamine B assay; type: functional; conditions: COLO 205, 48 h; method in brief: as §1
EKVX = assay: Growth inhibition of human EKVX cells after 48 hrs by sulforhodamine B assay; type: functional; method in brief: as §1
TK-10 = assay: Growth inhibition of human TK10 cells after 48 hrs by sulforhodamine B assay; type: functional; conditions: TK-10, 48 h; method in brief: as §2
MOLT-4 = assay: Growth inhibition of human MOLT4 cells after 48 hrs by sulforhodamine B assay; type: functional; conditions: MOLT-4, 48 h; method in brief: as §1
OVCAR-8 = assay: Growth inhibition of human OVCAR8 cells after 48 hrs by sulforhodamine B assay; type: functional; conditions: OVCAR-8, 48 h; method in brief: as §1
UACC-62 = assay: Growth inhibition of human UACC62 cells after 48 hrs by sulforhodamine B assay; type: functional; conditions: UACC-62, 48 h; method in brief: as §2
Malme-3M = assay: Growth inhibition of human MALME-3M cells after 48 hrs by sulforhodamine B assay; type: functional; method in brief: as §1
UO-31 = assay: Growth inhibition of human UO31 cells after 48 hrs by sulforhodamine B assay; type: functional; conditions: UO-31, 48 h; method in brief: as §2
SR = assay: Growth inhibition of human SR cells after 48 hrs by sulforhodamine B assay; type: functional; method in brief: as §2
ACHN = assay: Growth inhibition of human ACHN cells after 48 hrs by sulforhodamine B assay; type: functional; method in brief: as §1
HCT-116 = assay: Growth inhibition of human HCT116 cells after 48 hrs by sulforhodamine B assay; type: functional; conditions: HCT-116, 48 h; method in brief: as §1
MDA-MB-435 = assay: Growth inhibition of human MDA-MB-435 cells after 48 hrs by sulforhodamine B assay; type: functional; conditions: MDA-MB-435, 48 h; method in brief: as §1
MT4 = assay: Antiproliferative activity against human MT4 cells assessed as reduction of growth by MTT assay; type: functional, cell-based
Method in brief: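 MT-4 lymphoblastoid T cells (ATCC) in RPMI 1640 with 10% FCS, penicillin/streptomycin, checked for mycoplasma. 1 × 10⁴ mock-infected cells per well with serial dilutions from a 100 mM DMSO stock. Incubated 4 days at 37 °C, viable cells counted by MTT. IC50 versus untreated controls by linear regression. Mean of three separate experiments.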

CAKI-1 = assay: Growth inhibition of human Caki1 cells after 48 hrs by sulforhodamine B assay; type: functional; conditions: CAKI-1, 48 h; method in brief: as §1
NCI-H23 = assay: Growth inhibition of human NCI-H23 cells after 48 hrs by sulforhodamine B assay; type: functional; conditions: NCI-H23, 48 h; method in brief: as §1
K562 = assay: Growth inhibition of human K562 cells after 48 hrs by sulforhodamine B assay; type: functional; conditions: K562, 48 h; method in brief: as §1
SF-295 = assay: Growth inhibition of human SF295 cells after 48 hrs by sulforhodamine B assay; type: functional; conditions: SF-295, 48 h; method in brief: as §1
BT-549 = assay: Growth inhibition of human BT549 cells after 48 hrs by sulforhodamine B assay; type: functional; conditions: BT-549, 48 h; method in brief: as §1
SW-620 = assay: Growth inhibition of human SW620 cells after 48 hrs by sulforhodamine B assay; type: functional; conditions: SW-620, 48 h; method in brief: as §2
KM12 = assay: Growth inhibition of human KM12 cells after 48 hrs by sulforhodamine B assay; type: functional; conditions: KM12, 48 h; method in brief: as §1
PC-3 = assay: Growth inhibition of human PC3 cells after 48 hrs by sulforhodamine B assay; type: functional; conditions: PC-3, 48 h; method in brief: as §1
OVCAR-3 = assay: Growth inhibition of human OVCAR-3 cells after 48 hrs by sulforhodamine B assay; type: functional; conditions: OVCAR-3, 48 h; method in brief: as §1
OVCAR-4 = assay: Growth inhibition of human OVCAR4 cells after 48 hrs by sulforhodamine B assay; type: functional; conditions: OVCAR-4, 48 h; method in brief: as §1
SNB-75 = assay: Growth inhibition of human SNB75 cells after 48 hrs by sulforhodamine B assay; type: functional; conditions: SNB-75, 48 h; method in brief: as §2

CCOC(=O)/C(=C/N1CCN(C(=O)c2ccco2)C1=S)C(=O)c1ccccc1
GI50 (A549): 11.6 µM | GI50 (HOP-62): 17.3 µM | GI50 (SNB-19): 35.6 µM | GI50 (HT-29): 19.2 µM | GI50 (786-0): 12.9 µM | GI50 (SN12C): 8.1 µM | GI50 (SK-OV-3): 20 µM | GI50 (HOP-92): 23 µM | GI50 (CCRF-CEM): 15.6 µM | GI50 (HL-60(TB)): 14.9 µM | GI50 (NCI-H322M): 14.2 µM | GI50 [1]: 12.4 µM | GI50 (NCI-H460): 4.9 µM | GI50 (DU-145): 8 µM | GI50 (MDA-MB-231): 10.8 µM | GI50 (U-251): 11.5 µM | GI50 (LOX IMVI): 6.5 µM | GI50 (M14): 8.9 µM | GI50 (SK-MEL-28): 22.2 µM | GI50 (SF-268): 7.2 µM | GI50 (T47D): 4.1 µM | GI50 (SK-MEL-5): < 0.005 µM | GI50 (HCT-15): 6.3 µM | GI50 (COLO 205): 19.2 µM | GI50 (EKVX): 9.5 µM | GI50 (TK-10): 12.4 µM | GI50 (MOLT-4): 19.6 µM | GI50 (OVCAR-8): 11.7 µM | GI50 (UACC-62): 7.6 µM | GI50 (Malme-3M): 13.3 µM | GI50 (UO-31): 10 µM | GI50 (SR): 2.4 µM | GI50 (ACHN): 8.5 µM | GI50 (HCT-116): 8.9 µM | GI50 (MDA-MB-435): 14.4 µM | IC50 (MT4): 4 µM | GI50 (CAKI-1): 15.9 µM | GI50 (NCI-H23): 7.7 µM | GI50 (K562): 17.7 µM | GI50 (SF-295): 16.4 µM | GI50 (BT-549): 9 µM | GI50 (SW-620): 7.9 µM | GI50 (KM12): 10.1 µM | GI50 (PC-3): 19.4 µM | GI50 (OVCAR-3): 20.2 µM | GI50 (OVCAR-4): 31 µM | GI50 (SNB-75): 46 µM
